# Screening results as filed in PubChem.
# hIAP block: human IAP inhibitors, primary screen, biochemical, luminescence, uHTS; purified IAP, CDP-Star luminescence, 30 min; inhibition, % at 10 µM; hit rate 0.12% among 330,000; AID 2544, 2010;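 active means inhibition reaching a set limit with compound at 10 µM in the primary screen, cut at about 35% in these data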
# Target sequence (P09923 whole entry, looked up): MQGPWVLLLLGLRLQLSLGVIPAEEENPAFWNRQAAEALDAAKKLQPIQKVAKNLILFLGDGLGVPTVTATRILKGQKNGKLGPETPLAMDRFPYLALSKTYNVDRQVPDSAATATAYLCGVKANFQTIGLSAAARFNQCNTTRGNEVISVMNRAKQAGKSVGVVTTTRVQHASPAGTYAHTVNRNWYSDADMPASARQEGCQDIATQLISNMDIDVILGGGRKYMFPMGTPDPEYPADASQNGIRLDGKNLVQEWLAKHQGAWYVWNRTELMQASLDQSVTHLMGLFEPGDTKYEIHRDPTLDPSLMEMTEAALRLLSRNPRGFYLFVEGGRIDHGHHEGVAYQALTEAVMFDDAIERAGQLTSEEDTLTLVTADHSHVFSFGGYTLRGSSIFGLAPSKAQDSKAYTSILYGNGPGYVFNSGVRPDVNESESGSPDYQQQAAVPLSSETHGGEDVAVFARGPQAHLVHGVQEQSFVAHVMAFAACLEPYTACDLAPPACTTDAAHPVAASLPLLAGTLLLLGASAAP
# bIAP act: bovine intestinal alkaline phosphatase activators, primary screen, biochemical, bovine IAP, CDP-star luminescence. AID 1016, 2008. activation factor at 20 µM. alkaline phosphatase, intestinal [Bos taurus]. hit rate 0.17% among 200,000. purified bovine IAP, 30 min; hits give high values; fold of DMSO-control signal, blank-subtracted;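 active means activation factor of 2 or more at 20 µM, a signal rise over negative controls twice the positive control's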
# bIAP inhibitor: bovine intestinal alkaline phosphatase inhibitors, primary screen, selectivity assay for TNAP inhibitor project, biochemical, bovine IAP, CDP-star luminescence; inhibition, % at 20 µM; purified bovine IAP, 30 min; 190,000 tested, under 10 active; alkaline phosphatase, intestinal [Bos taurus];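 active means over 50% inhibition of intestinal alkaline phosphatase at 20 µM in the single-dose screen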
#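 System: Purified bovine intestinal alkaline phosphatase (IAP) enzyme | Input: IAP diluted 1/65,000,000 in the well | Also added: CDP-star chemiluminescent phosphatase substrate, 30 µM final | Dosing: 20 µM single dose | Times: Enzyme reaction for 30 min at room temperature | Detection: Luminescence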
# mIAP act: activators of mouse IAP, primary screen, biochemical, luminescence, uHTS | intestinal alkaline phosphatase [Mus musculus] | muIAP, CDP-Star luminescence, 30 min; hits give high values; 1 = vehicle-only enzyme signal, 0 = enzyme-free wells | activation factor at 10 µM | hit rate 0.24% among 330,000 | AID 2805, 2010;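 active means activation factor of at least 2 at 20 µM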
#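 System: mouse IAP enzyme. Reagent: CDP-Star chemiluminescent phosphatase substrate. Benchmarks: DMSO wells, no-enzyme wells. Times: 30 min enzyme-substrate-compound incubation at room temperature. Detection: luminescence from enzymatic CDP-Star hydrolysis. Doses: test compounds delivered from DMSO solution.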
# mIAP block: inhibitors of mouse IAP, primary screen, biochemical, luminescence, uHTS. purified mouse IAP, CDP-Star luminescence, 30 min. hit rate 0.2% among 330,000. intestinal alkaline phosphatase [Mus musculus]. inhibition, % at 10 µM;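 active means inhibition of at least 40% at 10 µM in the primary screen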
# hIAP act: human IAP activators, primary screen, biochemical, luminescence, uHTS; purified human IAP, CDP-Star luminescence, 30 min; hits give high values; 1 = vehicle-only enzyme, 0 = enzyme-free background; hit rate 0.16% among 330,000; Intestinal-type alkaline phosphatase (Homo sapiens), P09923; activation factor at 10 µM;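 active means activation factor of the enzyme at least 2-fold when tested at 20 µM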
# Hits are given with their value; i = inactive; nt = not tested or not shown. Compounds with a hit are over-represented: about 0.79% of the library has one in this group of screens.
SMILES,hIAP block,bIAP act,bIAP inhibitor,mIAP act,mIAP block,hIAP act
Cc1cccc(NC(=S)NC(NC(=O)c2ccco2)C(Cl)(Cl)Cl)c1 (stereo unspecified),i,i,i,2.04,i,i
CCCOc1ccc(CNC(=S)NCc2ccc(OC(C)C)cc2)cc1,i,i,i,4.2,i,i
Cc1ccc(S(=O)(=O)Nc2ccc(NC(=O)Nc3cccc(C(F)(F)F)c3)cc2)cc1,i,i,i,2.61,i,i
S=C(NCc1ccc2[nH]c3c(c2c1)CCCC3)Nc1ccccc1,i,i,i,2.2,i,i
COC(=O)C1=C(C)NC(=O)NC1c1ccc(N2CCC(c3ccccc3)=N2)cc1 (stereo unspecified),i,i,i,2.19,i,i
Cc1ccc(SCCNC(=S)Nc2ccc(C)c(C)c2)cc1,i,i,i,2.8,i,i
Cc1cc(C)nc(Nc2n[nH]c(COc3ccccc3)n2)n1,i,i,i,i,i,i
COC(=O)c1ccccc1NC(=O)Nc1ccc2c(c1)OCO2,i,i,i,i,i,i
Cc1cccc(NC(=S)NCCC(c2ccccc2)c2ccccc2)c1,i,i,i,7.6,i,i
COc1ccc(Cl)cc1-c1n[nH]c(=S)n1Cc1ccccc1,i,nt,nt,i,41.7,i
CCOc1ccc(NS(=O)(=O)c2ccc(NS(=O)(=O)c3ccc(SC)cc3)cc2)cc1,i,i,i,i,i,i
COc1ccc(CCNC(=O)CNC(=O)c2ccc(Br)o2)cc1OC,i,nt,nt,i,i,i
CCOc1ccc(CCNC(=O)c2ccc3c(c2)NC(=O)C2CCCN32)cc1OCC (stereo unspecified),i,nt,nt,2.03,i,i
C#CCOCCOCCOCCNc1nc(N2CCN(C(=O)[C@H](Cc3cc4ccccc4[nH]3)n3cc([C@@H](N)CC(C)C)nn3)CC2)nc(N2CCN(C(=O)[C@H](Cc3cc4ccccc4[nH]3)n3cc([C@@H](N)CC(C)C)nn3)CC2)n1,i,3.2,i,2.1,i,i
Cn1c(O)c(C2=c3ccccc3=NC2=O)[nH]c1=S,i,i,i,i,i,i
Cc1ccc(NC(=O)N/C=C/c2ccc(Cl)cc2)cc1,i,i,nt,2.3,i,i
Cc1cc(NC(=O)c2ccc(N3C(=O)CCC3=O)cc2)no1,i,i,i,i,i,i
CCC(C)N(C(=O)Cn1nnc(-c2ccc(F)cc2)n1)C1CCS(=O)(=O)C1 (stereo unspecified),i,nt,nt,i,i,i
Cc1cc(C)cc(NC(=S)NCc2ccc3[nH]c4c(c3c2)CCCC4)c1,i,i,i,2.8,i,i
COc1ccc(C(=O)NCC(=O)N2CCCC(C(F)(F)F)C2)cc1OC (stereo unspecified),i,nt,nt,i,i,i
Cc1ccc(C)n1-c1ccc(-c2ccnc(N)n2)cc1,nt,i,i,nt,nt,nt
Cc1ccccc1-c1cc(C(=O)NCc2cccc(C(F)(F)F)c2)nn1CC1CC(c2cccc([N+](=O)[O-])c2)=NO1 (stereo unspecified),i,nt,nt,i,i,i
Cc1c2ccccc2cc(Cc2ccccc2)[n+]1C,i,nt,nt,i,i,i
O=C(NCc1cccnc1)Nc1cccc(C(F)(F)F)c1,i,nt,nt,i,i,i
C[C@@H]1C=C[C@](Cc2ccccc2)(C(=O)NCCc2c[nH]c3ccccc23)N1C(=O)c1ccccc1,i,2.1,i,i,i,i
SMILES,hIAP block,bIAP act,bIAP inhibitor,mIAP act,mIAP block,hIAP act
CCCCCCC(C)NC(=S)Nc1cc(S(=O)(=O)N(C)C)ccc1C (stereo unspecified),i,i,i,4.8,i,i
Cc1cccc(NC2=NC3(CCCCC3)N=C(N)N2)c1C,i,2.7,i,i,i,i
Cc1ccc(O)c(NC(=O)CSc2n[nH]c(-c3ccccc3)n2)c1,i,nt,nt,i,i,i
Cc1ccc(NC(=S)NC(C)CCc2ccccc2)cc1C (stereo unspecified),i,i,i,2.51,i,i
CCNC(=O)N(C)C[C@H]1N[C@@](CC)(C(=O)OC)[C@H]2C(=O)N(Cc3ccccc3)C(=O)[C@@H]12,i,nt,nt,i,i,i
CCCCCCCCCCCCCCCCn1cc[n+](CC(C)=O)c1,nt,5.2,i,nt,nt,nt
Cc1ccc(-n2ncc3c(N4CCCC(C)C4)ncnc32)c(C)c1 (stereo unspecified),i,nt,nt,i,44,i
Cc1cccc(NC(=O)c2cn(-c3ccccc3)nc2-c2ccccc2)c1,i,i,i,2.6,i,i
Cc1cc2nc3s/c(=C/c4ccc(-c5ccccc5C(=O)O)o4)c(=O)n3c2cc1C,i,nt,nt,i,i,i
Cc1ccc(CN2CCSc3ccc(C(=O)NC4CCCC4)cc32)cc1,i,nt,nt,i,i,i
c1ccc(N2N=C(c3cccs3)CC2c2ccco2)cc1 (stereo unspecified),i,i,i,2.1,i,i
CC1CC(C)CN(S(=O)(=O)c2ccc(NC(=O)[C@@H]3CCCN3C(=O)c3cccs3)cc2)C1 (stereo partly specified),i,nt,nt,i,50,i
CN(C)c1ccc(N=Nc2ccccc2C(=O)OCC(=O)NCC2CCCCC2)cc1,i,i,i,i,i,i
CC(C)c1csc(CN2CCC(N3CCC(C(=O)N4CCOCC4)CC3)CC2)n1,i,i,i,i,i,i
CCOc1ccc(/C=N/NC(=O)c2nnn(-c3nonc3N)c2-c2cccs2)cc1,i,nt,nt,i,i,i
N#Cc1ccc(NC(=O)Nc2ccc(Cl)cc2)cc1,i,i,i,2.2,i,i
CC(C)COc1ccc(CNC(=S)Nc2ccccc2)cc1Cl,i,nt,nt,2.49,i,i
CCCc1ccc(C(=O)CN2C(=O)C(=O)N(C3CCCC3)C2=O)cc1,i,nt,nt,i,i,i
O=C(COC(=O)COc1ccccc1[N+](=O)[O-])NC1CCCCC1,i,nt,nt,i,i,i
Nn1c(-c2ccccc2Cl)nnc1-c1ccccc1Cl,i,2.6,i,i,i,i
Cc1cc(C)c(S(=O)(=O)Nc2ccc(O)cc2)cc1C,i,i,i,i,i,i
CCCc1cc(C(=O)Nc2nccs2)cs1,i,i,i,i,66,i
